Columns and labels:
[1] = tested on: PC-3; assay: Growth inhibition of human PC3 cells; assay type: functional, cell-based
[2] = tested on: ACHN; assay: Growth inhibition of human ACHN cells; assay type: functional
[3] = tested on: HCT-15; assay: Growth inhibition of human HCT15 cells; assay type: functional
[4] = tested on: MDA-MB-231; assay: Growth inhibition of human MDA-MB-231 cells; assay type: functional, cell-based
[5] = Metabolic stability of the compound in ICR mouse liver microsome assessed as compound remaining at 1 uM; assay type: ADME; conditions: liver microsomes, read-out: Stability
How it was run: (§1)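 Test compounds were incubated at 37 °C with ICR mouse liver microsomes, with NADPH, without NADPH, and in buffer alone. Read-out is % parent remaining. The screen used 1 mg protein/ml for 30 min. A separate run used female ICR microsomes at 0.5 mg protein/mL for 60 min with 1 µM compound.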

[6] = Tmax in BALB/c mouse at 20 mg/kg, po; assay type: ADME, organism-based; design: dose 20 mg/kg, route oral; conditions: in vivo
How it was run: (§2)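 Balb/c mice were dosed intravenously or orally. Parameters come from noncompartmental analysis of mean plasma concentration–time profiles from three animals. Intravenous AUC was taken from 0 to infinity and oral AUC from 0 to 5 h. Oral bioavailability (F) is expressed as %.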

[7] = AUC (0 to infinity) in BALB/c mouse at 5 mg/kg, iv; assay type: ADME, organism-based; design: time infinity, dose 5 mg/kg, route intravenous; conditions: plasma; how it was run: as §2
[8] = tested on: Mus musculus; assay: Half life in BALB/c mouse at 10 mg/kg, iv; conditions: in vivo
[9] = tested on: Mus musculus; assay: Clearance in BALB/c mouse at 10 mg/kg, iv; conditions: in vivo
[10] = Metabolic stability of the compound in ICR mouse liver microsome assessed as compound remaining at 1 uM in presence of buffer; assay type: ADME; conditions: liver microsomes, read-out: Stability; how it was run: as §1
[11] = Metabolic stability of the compound in ICR mouse liver microsome assessed as compound remaining at 1 uM in presence of NADPH; assay type: ADME; conditions: liver microsomes, read-out: Stability; how it was run: as §1
[12] = AUC (0 to 5 hrs) in BALB/c mouse at 20 mg/kg, po; assay type: ADME, organism-based; design: dose 20 mg/kg, route oral; conditions: plasma; how it was run: as §2
[13] = Oral bioavailability in BALB/c mouse at 20 mg/kg; assay type: ADME, organism-based; conditions: in vivo; how it was run: as §2
[14] = tested on: Mus musculus; assay: (§3) Volume of distribution at steady state in BALB/c mouse at 5 mg/kg, iv; assay type: ADME, organism-based; design: dose 5 mg/kg, route intravenous; conditions: in vivo; how it was run: as §2
[15] = Cmax in BALB/c mouse at 20 mg/kg, po; assay type: ADME, organism-based; design: dose 20 mg/kg, route oral; conditions: in vivo; how it was run: as §2
[16] = tested on: NUGC-3; assay: Growth inhibition of human NUGC3 cells; assay type: functional
[17] = tested on: NCI-H23; assay: Growth inhibition of human NCI-H23 cells; assay type: functional
[18] = Apparent permeability across human Caco-2 cells; assay type: ADME, cell-based
[19] = Clearance in BALB/c mouse at 5 mg/kg, iv; assay type: ADME, organism-based; design: dose 5 mg/kg, route intravenous; conditions: in vivo; how it was run: as §2
[20] = Half life in BALB/c mouse at 20 mg/kg, po; assay type: ADME, organism-based; design: dose 20 mg/kg, route oral; conditions: in vivo; how it was run: as §2
[21] = as §3; assay type: ADME, organism-based; design: dose 5 mg/kg, route intravenous; conditions: BALB/c, in vivo, read-out: Vdss; how it was run: as §2
[22] = Half life in BALB/c mouse at 5 mg/kg, iv; assay type: ADME, organism-based; design: dose 5 mg/kg, route intravenous; conditions: in vivo; how it was run: as §2

Row | SMILES | GI50 [1] [µM] | GI50 [2] [µM] | GI50 [3] [µM] | GI50 [4] [µM] | remaining at 1 µM [5] [%] | remaining at 1 µM [11] [%] | GI50 [16] [µM] | GI50 [17] [µM] | other results
1 | CC(C)(C)c1ccc(CN2CCC=C(CCC(=O)NO)C2=O)cc1 | 5.19 | 3 | 2.94 | 2.84 | – | – | – | – | –
2 | O=C(CCC1=CCCN(Cc2ccc(Br)cc2F)C1=O)NO | 5.81 | – | 5.37 | 3.12 | 55 | 31.7 | – | – | Tmax [6]: 15 min; AUC(0-inf) [7]: 2590 ng·h/mL; t1/2 [8]: 372 min; CL [9]: 65 mL/min/kg; remaining at 1 µM [10]: 102%; AUC(0-t) at 4 h [12]: 732 ng·h/mL; bioavailability [13]: 14.1%; Vdss [14]: 0.8 L/kg; Cmax [15]: 1390 ng/mL
3 | Cc1cccc(CCN2CCC=C(CCC(=O)NO)C2=O)c1 | > 10 | – | 4.41 | 4.04 | – | – | – | – | –
4 | Cc1ccc(CCN2CCC=C(CCC(=O)NO)C2=O)cc1 | 6.34 | 4.55 | 4 | 2.84 | – | – | 3.57 | 5.56 | –
5 | COc1cccc(CCN2CCC=C(CCC(=O)NO)C2=O)c1 | 4.84 | 7.6 | 3.96 | 3.03 | – | – | 4.26 | 7.06 | –
6 | O=C(CCC1=CCCN(CCc2ccccc2F)C1=O)NO | 7.07 | 4.47 | 3.6 | 3.02 | 52.7 | 45.3 | 3.78 | 6.09 | remaining at 1 µM [10]: 104%
7 | O=C(CCC1=CCCN(CCc2ccccc2Cl)C1=O)NO | 7.25 | 8.71 | 4.21 | 3.91 | – | – | 5.93 | 6.5 | –
8 | O=C(CCC1=CCCN(CCc2ccc(Cl)cc2)C1=O)NO | 1.51 | 1.28 | 1.66 | 0.92 | – | – | 1.06 | 2.12 | –
9 | O=C(CCC1=CCCN(CCc2cccc(Br)c2)C1=O)NO | 0.81 | 0.3 | 1.25 | 0.87 | – | – | 0.82 | 1.83 | –
10 | O=C(CCC1=CCCN(CCc2ccc(Br)cc2)C1=O)NO | 3.41 | – | 0.87 | 1.87 | 56.6 | 29.6 | – | – | remaining at 1 µM [10]: 104%
11 | O=C(CCC1=CCCN(CCc2cccc(C(F)(F)F)c2)C1=O)NO | 2.47 | 2.64 | 2.35 | 1.9 | – | – | 1.7 | 3.97 | –
12 | O=C(CCC1=CCCN(CCc2ccc(C(F)(F)F)cc2)C1=O)NO | 4.82 | – | 1.7 | 1.81 | – | – | – | – | –
13 | O=C(CCC1=CCCN(CCc2ccc([N+](=O)[O-])cc2)C1=O)NO | > 10 | > 10 | > 10 | > 10 | – | – | > 10 | > 10 | –
14 | CC(C)(C)c1ccc(CCN2CCC=C(CCC(=O)NO)C2=O)cc1 | 0.5 | 2.27 | 0.52 | 1.13 | – | – | 1.1 | 0.99 | –
15 | CC(C)(C)c1ccc(CCCN2CCC=C(CCC(=O)NO)C2=O)cc1 | 1.13 | 1.72 | 1.66 | > 10 | 8 | 3.3 | 2.81 | 2 | remaining at 1 µM [10]: 103%
16 | O=C(CCC1=CCCN(CCCc2ccc3ccccc3c2Br)C1=O)NO | 0.3 | 0.46 | 0.53 | 0.56 | – | – | 0.79 | 0.49 | –
17 | Cc1ccc(CCCCN2CCC=C(CCC(=O)NO)C2=O)cc1 | 2.53 | 2.49 | 2.94 | 3.05 | 5.7 | 4 | 2.13 | 2.79 | remaining at 1 µM [10]: 99.3%
18 | O=C(CCC1=CCCN(CCCCc2ccc(F)cc2)C1=O)NO | > 10 | 9.53 | > 10 | > 10 | – | – | 9.02 | > 10 | –
19 | O=C(CCC1=CCCN(CCCCc2ccc(Cl)cc2)C1=O)NO | 4.15 | 2.46 | 3.3 | 2.56 | – | – | 1.79 | 2.88 | –
20 | O=C(CCC1=CCCN(CCCCc2ccc(Br)cc2)C1=O)NO | 4.81 | 2.39 | 3.19 | 3.54 | – | – | 2.01 | 2.73 | –
21 | O=C(CCC1=CCCN(Cc2cccc(Cl)c2)C1=O)NO | 4.65 | 4.48 | 6.22 | 3.58 | 40.3 | 31.3 | 3.92 | 2.96 | remaining at 1 µM [10]: 103%
22 | N#Cc1cccc(CN2CCC=C(CCC(=O)NO)C2=O)c1 | 8.48 | – | > 10 | 4.18 | – | – | – | – | –
23 | N#Cc1ccc(CN2CCC=C(CCC(=O)NO)C2=O)cc1 | > 10 | – | > 10 | 8.17 | – | – | – | – | –
24 | O=C(CCC1=CCCN(CCCCc2ccccc2)C1=O)NO | 3.25 | 1.89 | 5.4 | 2.03 | 8.5 | 8.7 | 3.19 | 5.99 | Papp [18]: 23.9 ×10⁻⁶ cm/s; Tmax [6]: 15 min; clearance [19]: 49.8 mL/min/kg; AUC(0-inf) [7]: 1670 ng·h/mL; remaining at 1 µM [10]: 97.3%; AUC(0-t) at 4 h [12]: 64.4 ng·h/mL; bioavailability [13]: 1%; half-life [20]: 9 min; Vd [21]: 0.27 L/kg; half-life [22]: 77.4 min; Cmax [15]: 197 ng/mL
25 | O=C(CCC1=CCCN(CCc2ccc3ccccc3c2)C1=O)NO | 0.39 | 0.38 | 0.31 | 0.27 | – | – | 0.36 | 0.43 | –
26 | O=C1CC2(CCCC2)CC(=O)N1CCCCN1CCN(c2ncccn2)CC1 [BUSPIRONE] | – | – | – | – | 96.6 | 0.3 | – | – | remaining at 1 µM [10]: 106%
27 | CN(C)CCCN1c2ccccc2Sc2ccc(Cl)cc21 [CHLORPROMAZINE] | – | – | – | – | 86.8 | 1.2 | – | – | –
28 | COCCc1ccc(OCC(O)CNC(C)C)cc1 (stereo unspecified) [METOPROLOL] | – | – | – | – | – | – | – | – | Papp [18]: 29.6 ×10⁻⁶ cm/s
29 | CNC(=C[N+](=O)[O-])NCCSCc1ccc(CN(C)C)o1 [RANITIDINE] | – | – | – | – | – | – | – | – | Papp [18]: 1.5 ×10⁻⁶ cm/s

Reference: ChEMBL document CHEMBL1268835, “Property based optimization of δ-lactam HDAC inhibitors for metabolic stability” (Bioorg Med Chem Lett, 2010)
